Test results: ChEMBL document CHEMBL4828745, “Discovery and Structure-Activity Relationships of Quinazolinone-2-carboxamide Derivatives as Novel Orally Efficacious Antimalarials” (J Med Chem, 2021)

What was measured:
[1] = AUC (0 to infinity) in Sprague-Dawley rat at 1 mg/kg, iv by LC-MS analysis; type: ADME, organism-based; set-up: route intravenous, time infinity, dose 1 mg/kg; conditions: in vivo
In short: (§1)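 Male Sprague Dawley rats (n = 3) dosed IV at 1 mg/kg with the Na·4H2O salt in 50% DMA/50% PEG400. Plasma concentration–time profiles were obtained, and non-compartmental parameters are given as mean ± SD.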

[2] = Half life in Sprague-Dawley rat at 5.6 mg/kg, po by LC-MS analysis; type: ADME, organism-based; conditions: in vivo
In short: (§2)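 Male Sprague Dawley rats (n = 3) dosed orally at 5.6 mg/kg with the Na·4H2O salt suspended in 0.5% methyl cellulose in water. Plasma was sampled over time. Bioavailability was taken relative to the 1 mg/kg IV arm.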

[3] = Plasma clearance in Swiss outbred mouse at 0.95 mg/kg, iv by LC-MS analysis; type: ADME, organism-based
[4] = AUC (0 to infinity) in Sprague-Dawley rat at 5.6 mg/kg, po by LC-MS analysis; type: ADME, organism-based; set-up: time infinity, route oral, dose 5.6 mg/kg; conditions: in vivo; in short: as §2
[5] = AUC (0 to infinity) in Swiss outbred mouse at 0.95 mg/kg, iv by LC-MS analysis; type: ADME, organism-based; set-up: route intravenous, time infinity, dose 0.95 mg/kg; conditions: in vivo
[6] = Clearance in Swiss outbred mouse blood at 0.95 mg/kg, iv by LC-MS analysis; type: ADME, organism-based
[7] = Tmax in Sprague-Dawley rat at 5.6 mg/kg, po by LC-MS analysis; type: ADME, organism-based; conditions: in vivo; in short: as §2
[8] = Oral bioavailability in Sprague-Dawley rat at 5.6 mg/kg by LC-MS analysis; type: ADME, organism-based; conditions: in vivo; in short: as §2
[9] = Plasma clearance in Sprague-Dawley rat at 1 mg/kg, iv by LC-MS analysis; type: ADME, organism-based; in short: as §1
[10] = Volume of distribution at steady state in Sprague-Dawley rat plasma at 1 mg/kg, iv by LC-MS analysis; type: ADME, organism-based; conditions: read-out: Vdss; in short: as §1
[11] = Cmax in Sprague-Dawley rat at 5.6 mg/kg, po by LC-MS analysis; type: ADME, organism-based; set-up: route oral, dose 5.6 mg/kg; conditions: in vivo; in short: as §2
[12] = Half life in Sprague-Dawley rat at 1 mg/kg, iv by LC-MS analysis; type: ADME, organism-based; conditions: in vivo; in short: as §1
[13] = target: T1, Interstitial collagenase (Homo sapiens) (UniProt P03956); assay: Inhibition of human MMP1 assessed as fluorescence intensity using DNP-Pro-Cha-Gly-Cys(Me)-His-Ala-Lys(n-Me-Abz)-NH2 as substrate at 10 uM incubated for 20 mins relative to control
T1 sequence (whole entry): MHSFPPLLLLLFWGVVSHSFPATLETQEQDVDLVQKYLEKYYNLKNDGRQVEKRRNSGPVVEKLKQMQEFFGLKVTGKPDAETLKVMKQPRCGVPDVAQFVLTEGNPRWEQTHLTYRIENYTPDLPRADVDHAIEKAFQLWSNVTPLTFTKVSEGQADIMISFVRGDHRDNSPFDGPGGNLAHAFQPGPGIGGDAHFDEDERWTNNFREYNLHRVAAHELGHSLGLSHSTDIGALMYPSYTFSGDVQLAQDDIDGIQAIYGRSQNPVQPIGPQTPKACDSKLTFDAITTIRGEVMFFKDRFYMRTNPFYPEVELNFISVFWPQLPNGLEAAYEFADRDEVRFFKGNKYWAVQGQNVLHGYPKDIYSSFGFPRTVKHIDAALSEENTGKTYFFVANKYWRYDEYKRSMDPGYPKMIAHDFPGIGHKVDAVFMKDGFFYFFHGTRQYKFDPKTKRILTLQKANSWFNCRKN

[14] = target: Matrix metalloproteinase-14 (Homo sapiens) (UniProt P50281); assay: Inhibition of human MMP14 assessed as fluorescence intensity using Mca-Pro-Leu-Ala-Cys(p-OmeBz)-Trp-Ala-Arg(Dpa)-NH2 as substrate at 10 uM incubated for 60 mins relative to control

| SMILES | AUC(0-inf) [1] [µM·h] | half-life [2] [h] | clearance [3] [mL/min/kg] | AUC(0-inf) [4] [µM·h] | AUC(0-inf) [5] [µM·h] | clearance [6] [mL/min/kg] | Tmax [7] [h] | bioavailability [8] [%] | clearance [9] [mL/min/kg] | Vd [10] [L/kg] | Cmax [11] [nM] | half-life [12] [h] | inhibition [13] [%] | inhibition [14] [%] |
| --- | --- | --- | --- | --- | --- | --- | --- | --- | --- | --- | --- | --- | --- | --- |
| CCc1cccc(CNC(=O)c2nc3cccc(COCc4ccc(C(=O)[O-])cc4)c3c(=O)[nH]2)c1.O.O.O.O.[Na+] | 3.7 | 3.2 | 31 | 6.9 | 1.1 | 57 | 0.5 | 34 | 9.5 | 0.88 | 1700 | 5.3 |  |  |
| CCc1cccc(CNC(=O)c2nc3cccc(COCc4ccc(C(=O)O)cc4)c3c(=O)[nH]2)c1 |  |  |  |  |  |  |  |  |  |  |  |  | 11.3 | 10.8 |
